Laboratory results taken from ChEMBL document CHEMBL4190374, “Structure-Function Evaluation of Imidazopyridine Derivatives Selective for δ-Subunit-Containing γ-Aminobutyric Acid Type A (GABAA) Receptors” (J Med Chem, 2018).

What was measured:
[1] = molecular target: Gamma-aminobutyric acid receptor subunit alpha-6/beta-3 (Rattus norvegicus, UniProt P30191+P63079); test: Displacement of [3H]EBOB from rat GABA-A receptor alpha6beta3 expressed in HEK293 cell membranes after 90 mins by liquid scintillation counting analysis
Procedure, shortened: (§1)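 Crude membranes from HEK 293 cells transiently Ca-phosphate-transfected with rat subunit cDNAs, harvested at 48 h. Membranes (150-200 µg protein) incubated with 3 nM [3H]EBOB in 50 mM Tris/citrate pH 7.3 plus 0.2 M NaCl. Compound up to 10 µM, final DMSO 0.1%, no GABA, 90 min at 21 °C. Bound radioligand collected by GF/C filtration and counted by scintillation.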

[2] = molecular target: Gamma-aminobutyric acid receptor subunit alpha-6/beta-3/gamma-2 (Rattus norvegicus, UniProt P18508+P30191+P63079); test: Displacement of [3H]EBOB from rat GABA-A receptor alpha6beta3gamma2 expressed in HEK293 cell membranes after 90 mins by liquid scintillation counting analysis; procedure, shortened: as §1
[3] = molecular target: Gamma-aminobutyric acid receptor subunit alpha-6/beta-3/delta (Rattus norvegicus, UniProt P18506+P30191+P63079); test: Displacement of [3H]EBOB from rat GABA-A receptor alpha6beta3delta expressed in HEK293 cell membranes after 90 mins by liquid scintillation counting analysis; procedure, shortened: as §1
[4] = molecular target: Gamma-aminobutyric acid receptor subunit alpha-6/beta-3 (Rattus norvegicus) (UniProt P30191+P63079); test: Displacement of [3H]EBOB from rat GABA-A receptor alpha6beta3 expressed in HEK293 cell membranes up to 20 uM after 90 mins by liquid scintillation counting analysis relative to control
[5] = molecular target: Gamma-aminobutyric acid receptor subunit alpha-6/beta-3/gamma-2 (Rattus norvegicus) (UniProt P18508+P30191+P63079); test: Displacement of [3H]EBOB from rat GABA-A receptor alpha6beta3gamma2 expressed in HEK293 cell membranes up to 20 uM after 90 mins by liquid scintillation counting analysis relative to control
[6] = molecular target: Gamma-aminobutyric acid receptor subunit alpha-6/beta-3/delta (Rattus norvegicus) (UniProt P18506+P30191+P63079); test: Displacement of [3H]EBOB from rat GABA-A receptor alpha6beta3delta expressed in HEK293 cell membranes up to 20 uM after 90 mins by liquid scintillation counting analysis relative to control

Gamma-aminobutyric acid receptor subunit alpha-6/beta-3/delta, sequence (P18506 whole entry): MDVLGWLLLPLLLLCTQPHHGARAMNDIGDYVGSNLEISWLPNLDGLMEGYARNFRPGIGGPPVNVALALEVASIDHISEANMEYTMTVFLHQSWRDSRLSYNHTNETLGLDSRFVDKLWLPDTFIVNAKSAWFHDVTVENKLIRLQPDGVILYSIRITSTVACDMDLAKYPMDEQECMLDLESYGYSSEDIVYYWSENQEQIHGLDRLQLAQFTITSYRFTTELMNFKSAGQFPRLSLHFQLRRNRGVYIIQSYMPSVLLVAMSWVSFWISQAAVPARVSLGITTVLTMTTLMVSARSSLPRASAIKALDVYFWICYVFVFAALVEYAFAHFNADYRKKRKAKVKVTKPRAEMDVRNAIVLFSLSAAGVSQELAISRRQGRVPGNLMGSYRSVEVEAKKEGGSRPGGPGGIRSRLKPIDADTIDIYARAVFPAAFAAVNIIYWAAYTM
Gamma-aminobutyric acid receptor subunit alpha-6/beta-3/delta, sequence (P30191 whole entry): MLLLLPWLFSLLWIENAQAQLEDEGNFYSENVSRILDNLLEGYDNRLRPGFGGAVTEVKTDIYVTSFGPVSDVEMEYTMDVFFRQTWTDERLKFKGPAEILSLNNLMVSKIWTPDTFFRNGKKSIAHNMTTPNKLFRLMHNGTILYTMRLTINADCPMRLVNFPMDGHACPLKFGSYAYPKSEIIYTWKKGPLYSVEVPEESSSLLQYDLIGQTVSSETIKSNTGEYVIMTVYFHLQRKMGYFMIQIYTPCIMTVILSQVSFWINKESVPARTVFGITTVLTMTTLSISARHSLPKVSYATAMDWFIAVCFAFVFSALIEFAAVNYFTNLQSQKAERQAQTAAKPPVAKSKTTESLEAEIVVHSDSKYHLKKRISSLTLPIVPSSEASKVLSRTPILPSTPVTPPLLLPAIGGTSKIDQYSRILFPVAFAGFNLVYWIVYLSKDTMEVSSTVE
Gamma-aminobutyric acid receptor subunit alpha-6/beta-3/delta, sequence (P63079 whole entry): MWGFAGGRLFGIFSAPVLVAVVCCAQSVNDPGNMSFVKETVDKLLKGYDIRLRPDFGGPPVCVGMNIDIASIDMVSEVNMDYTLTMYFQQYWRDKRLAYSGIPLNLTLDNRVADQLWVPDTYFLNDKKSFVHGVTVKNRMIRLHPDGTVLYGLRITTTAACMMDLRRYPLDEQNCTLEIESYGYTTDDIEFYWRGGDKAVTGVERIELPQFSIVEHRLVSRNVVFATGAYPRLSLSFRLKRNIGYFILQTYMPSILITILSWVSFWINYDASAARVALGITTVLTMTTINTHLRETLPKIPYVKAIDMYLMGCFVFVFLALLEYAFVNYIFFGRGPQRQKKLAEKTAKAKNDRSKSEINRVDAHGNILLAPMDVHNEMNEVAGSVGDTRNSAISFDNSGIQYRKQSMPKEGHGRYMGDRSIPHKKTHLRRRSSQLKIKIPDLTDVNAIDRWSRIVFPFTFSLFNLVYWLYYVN
Gamma-aminobutyric acid receptor subunit alpha-6/beta-3/gamma-2, sequence (P18508 whole entry): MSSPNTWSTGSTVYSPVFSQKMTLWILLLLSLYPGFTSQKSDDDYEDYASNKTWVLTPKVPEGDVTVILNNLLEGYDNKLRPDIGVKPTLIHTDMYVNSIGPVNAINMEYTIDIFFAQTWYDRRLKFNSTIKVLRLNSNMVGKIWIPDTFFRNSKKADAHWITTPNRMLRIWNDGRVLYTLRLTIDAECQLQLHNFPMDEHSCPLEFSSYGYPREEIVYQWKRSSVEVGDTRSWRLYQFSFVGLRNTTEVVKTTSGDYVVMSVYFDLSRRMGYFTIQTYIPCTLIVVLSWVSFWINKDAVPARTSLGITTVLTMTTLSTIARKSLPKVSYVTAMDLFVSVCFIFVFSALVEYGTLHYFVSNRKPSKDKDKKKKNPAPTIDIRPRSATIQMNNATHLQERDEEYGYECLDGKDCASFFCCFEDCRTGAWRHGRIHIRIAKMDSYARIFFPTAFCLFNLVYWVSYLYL
Gamma-aminobutyric acid receptor subunit alpha-6/beta-3/gamma-2, sequence (P30191 whole entry): as the sequence (P30191 whole entry) above
Gamma-aminobutyric acid receptor subunit alpha-6/beta-3/gamma-2, sequence (P63079 whole entry): as the sequence (P63079 whole entry) above
Gamma-aminobutyric acid receptor subunit alpha-6/beta-3, sequence (P30191 whole entry): as the sequence (P30191 whole entry) above
Gamma-aminobutyric acid receptor subunit alpha-6/beta-3, sequence (P63079 whole entry): as the sequence (P63079 whole entry) above

IC50 [1]: 16 µM | IC50 [2]: 25 µM | IC50 [3]: 10.1 µM | Imax [4]: 21% | Imax [5]: > 89% | Imax [6]: 85%
SMILES: O=C(Nc1c(-c2cccs2)nc2ccc(Br)cn12)C1CCCCC1
